The source of these data is ChEMBL document CHEMBL1134250, “Inhibition of neuronal nitric oxide synthase by 7-methoxyindazole and related substituted indazoles” (Bioorg Med Chem Lett, 2001).

In general, IC50 refers to the concentration needed to halve the response being measured. The term inhibition denotes the change of the read-out against control, counted positive when it falls. High values mean a strong effect, low ones a weak effect.

Structures are written as SMILES.

In assay [1] the target is T1, Nitric oxide synthase 1 (Rattus norvegicus, UniProt P29476). Description: In vitro inhibitory concentration against rat cerebellar neuronal nitric oxide synthase.
Assay [2] addresses Nitric oxide synthase 1 (Rattus norvegicus) (UniProt P29476). The assay can be described thus: Ex vivo inhibition of rat cerebellar neuronal nitric oxide synthase after intraperitoneal administration in rats. The following applies: concentration not given here. The assay is classed as functional, organism-based. In short, it runs like this: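 Rats, n=6, received 50 mg/kg ip in arachis oil. Cerebellum removed 30 min later. nNOS activity measured ex vivo as L-[3H]arginine to L-[3H]citrulline conversion. Expressed as % inhibition.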

Assay [3] has the same target. Description: In vitro percent inhibition of rat cerebellar neuronal nitric oxide synthase at a concentration of 100 uM. In short, it runs like this:
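Rat cerebellar homogenate nNOS, assayed as L-[3H]arginine to L-[3H]citrulline conversion (1 mM CaCl2, 200 μM β-NADPH, 0.88 μM L-arginine, 0.12 µM L-[3H]arginine, 15 min, 37 °C). Compound at 100 µM in ethanol or DMSO vehicle. Result given as % inhibition.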

Assay [4] relates to Mus musculus. Description: Effect of l-Arginine on Antinociceptive activity in mice(ip) at a dose of 50 mg/kg (p<0.05). The assay is classed as functional.
Assay [5] concerns Mus musculus. Description: Antinociceptive activity in Writhing test in mice(ip) at a dose of 50 mg/kg (p<0.001). The assay is classed as functional.
Assay [6] deals with Mus musculus. The assay can be described thus: Antinociceptive activity in Writhing test in mice(ip) at a dose of 25 mg/kg (p<0.05). It is filed as functional. For orientation: An intraperitoneal irritant provokes the stretching counted in writhing tests.
Assay [7] has as its system Mus musculus. Description: Antinociceptive activity in Writhing test in mice(ip) at a dose of 10 mg/kg (p<0.05). The assay is classed as functional.
Assay [8] concerns the target T1, Nitric oxide synthase 1. Description: In vitro inhibitory concentration against rat cerebellar neuronal nitric oxide synthase; no effect. In short, it runs like this: (§1)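 Rat cerebellum homogenate nNOS. L-[3H]arginine to L-[3H]citrulline conversion with 1 mM CaCl2, 200 μM β-NADPH, 0.88 μM L-arginine and 0.12 µM L-[3H]arginine, 15 min at 37 °C. Vehicle ethanol or DMSO 0.4–0.8%. IC50 from inhibition curves at 0.1, 1, 10 and 100 µM. Mean ± SEM, 1–6 experiments.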

Assay [9] relates to Mus musculus. The assay can be described thus: Antinociceptive activity in Writhing test in mice(ip) at a dose of 15 mg/kg (p<0.001).
In assay [10] the target is T1, Nitric oxide synthase 1. Description: In vitro inhibitory concentration against rat cerebellar neuronal nitric oxide synthase; No effect. In short, it runs like this: as §1

T1 sequence (P29476 whole entry): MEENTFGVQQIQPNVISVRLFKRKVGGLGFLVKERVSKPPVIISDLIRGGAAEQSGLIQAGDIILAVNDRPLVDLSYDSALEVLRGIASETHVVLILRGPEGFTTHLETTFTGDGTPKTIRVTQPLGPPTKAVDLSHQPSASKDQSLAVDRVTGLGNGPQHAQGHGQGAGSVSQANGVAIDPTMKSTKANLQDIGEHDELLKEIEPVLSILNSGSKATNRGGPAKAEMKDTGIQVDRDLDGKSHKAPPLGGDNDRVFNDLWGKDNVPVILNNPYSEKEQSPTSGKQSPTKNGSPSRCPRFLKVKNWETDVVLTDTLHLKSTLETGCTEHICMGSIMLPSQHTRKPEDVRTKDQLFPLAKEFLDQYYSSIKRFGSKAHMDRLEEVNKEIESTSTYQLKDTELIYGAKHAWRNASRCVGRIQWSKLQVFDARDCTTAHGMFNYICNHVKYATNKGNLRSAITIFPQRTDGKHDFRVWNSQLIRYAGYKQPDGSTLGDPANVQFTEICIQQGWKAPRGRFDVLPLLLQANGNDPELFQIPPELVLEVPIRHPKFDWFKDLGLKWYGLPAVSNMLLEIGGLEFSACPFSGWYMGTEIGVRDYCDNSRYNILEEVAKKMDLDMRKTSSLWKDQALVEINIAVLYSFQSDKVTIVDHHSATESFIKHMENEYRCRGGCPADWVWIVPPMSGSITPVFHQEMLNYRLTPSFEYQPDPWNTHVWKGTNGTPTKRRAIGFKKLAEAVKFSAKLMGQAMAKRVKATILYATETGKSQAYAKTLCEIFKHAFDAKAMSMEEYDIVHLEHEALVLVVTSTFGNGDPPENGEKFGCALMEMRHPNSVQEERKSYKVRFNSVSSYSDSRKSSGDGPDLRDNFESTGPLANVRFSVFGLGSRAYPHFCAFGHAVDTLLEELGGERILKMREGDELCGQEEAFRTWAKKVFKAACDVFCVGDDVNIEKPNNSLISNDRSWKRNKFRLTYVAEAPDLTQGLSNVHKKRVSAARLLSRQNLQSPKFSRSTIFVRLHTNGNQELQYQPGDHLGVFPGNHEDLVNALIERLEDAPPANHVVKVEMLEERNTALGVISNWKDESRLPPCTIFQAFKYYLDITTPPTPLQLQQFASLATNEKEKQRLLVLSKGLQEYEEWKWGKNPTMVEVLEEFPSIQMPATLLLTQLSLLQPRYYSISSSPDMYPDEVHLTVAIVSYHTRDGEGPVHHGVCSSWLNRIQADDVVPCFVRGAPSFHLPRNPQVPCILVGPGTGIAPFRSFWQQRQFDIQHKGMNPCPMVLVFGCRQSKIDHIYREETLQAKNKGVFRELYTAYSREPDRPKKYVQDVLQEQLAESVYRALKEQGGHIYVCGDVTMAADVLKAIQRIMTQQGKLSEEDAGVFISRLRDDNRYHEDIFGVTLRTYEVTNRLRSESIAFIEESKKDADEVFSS
Chain of Nitric oxide synthase 1 (Rattus norvegicus) (P29476 whole entry): as above

Regarding `FC(F)(F)c1ccccc1-n1ccnc1`, inhibition against Nitric oxide synthase 1 [1] was half-maximal at 30 µM (IC50). This compound showed an inhibition in [2] of 45%.

On Nitric oxide synthase 1 [1], `Oc1cccc2cn[nH]c12` returned an IC50 of more than 100 µM. Besides, in assay [3], the inhibition was determined as 7%.

The compound `COc1ccc2[nH]ncc2c1` yielded an IC50 on Nitric oxide synthase 1 [1] of more than 100 µM. In addition, the inhibition in assay [3] was determined as 25%.

Regarding `COc1cccc2c[nH]nc12`, the No. of writhes with Mus musculus [4] came out at 10.6; in the assay with Mus musculus [5], 4.7; with Mus musculus [6], 12.2; in the assay on Mus musculus [7], 15.4. Further, at Nitric oxide synthase 1 [1], half-maximal inhibition (IC50) was put at 6.3 µM. This compound showed an inhibition in [3] of 80%.

On Nitric oxide synthase 1 [1], `Fc1ccc2[nH]ncc2c1` displayed an IC50 of more than 100 µM.

Take `COc1cccc2c(I)[nH]nc12`: on Nitric oxide synthase 1 [8], the half-inhibitory concentration (IC50) result is “Not Active”. In addition, the inhibition in assay [3] was 0%.

`CC(=O)Oc1ccccc1C(=O)O` [ASPIRIN] registered a No. of writhes in the assay with Mus musculus [9] of 3.5.

Consider `COc1ccc2c[nH]nc2c1`, for which, at Nitric oxide synthase 1 [10], the IC50 result is listed as “Not Active”. In [3], the inhibition stood at 0%.

With `c1ccc(COc2cccc3c[nH]nc23)cc1`, the IC50 result on Nitric oxide synthase 1 [8] is on record as “Not Active”. In assay [3], this compound registered an inhibition of 0%.

As for `Cc1ccc2cn[nH]c2c1`, at Nitric oxide synthase 1 [1], the half-inhibitory concentration (IC50) was more than 100 µM.

Compound `O=[N+]([O-])c1cccc2cn[nH]c12` [7-NITROINDAZOLE] displayed a No. of writhes with Mus musculus [5] of 6.2. In assay [2], this compound came in with an inhibition of 92%.

On Nitric oxide synthase 1 [1], `Brc1ccc2[nH]ncc2c1` returned a concentration for half-maximal inhibition (IC50) of 75 µM.

Consider `CCOc1cccc2c[nH]nc12`, for which, on Nitric oxide synthase 1 [1], the IC50 came out at 100 µM. In [3], this compound had an inhibition of 50%.

Compound `COc1cccc2[nH]ncc12` returned a concentration for half-maximal inhibition (IC50) against Nitric oxide synthase 1 [1] of more than 100 µM. In assay [3], this compound showed an inhibition of 30%.

For the compound `Clc1ccc2cn[nH]c2c1`, the IC50 against Nitric oxide synthase 1 [1] amounted to 28 µM.
